# System: HEK-293T
# Experiment: Multiplex assay against HEK293T;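 for Population Tubulin-Different-Phenotype (%): share of the cells with healthy nuclei that show this phenotype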
# Format: toxicity, cell-based
# Settings: human
# In short: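 Compound was added to live cells that had been stained at seeding with Hoechst33342, BioTracker Green Microtubule Cytoskeleton Dye, MitoTracker Red and Annexin V Alexa Fluor 680, and imaging followed on a CQ1 microscope at 37°C and 5% CO2. CellPathfinder machine-learning gating divided cells into Hoechst high-intensity objects or normal cells, normal cells into healthy, pyknosed or fragmented nuclei, and pyknosed cells into mitotic or apoptotic. Tubulin, mitochondrial-mass and membrane-permeability phenotypes are per cents of healthy-nucleus cells.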
# [1] = 12 h, 1 µM, compound concentration 1 uM, replicate 1
# [2] = 12 h, 1 µM, compound concentration 1 uM, replicate 2
# [3] = 12 h, 10 µM, compound concentration 10 uM, replicate 1
# [4] = 12 h, 10 µM, compound concentration 10 uM, replicate 2
# [5] = 24 h, 1 µM, compound concentration 1 uM, replicate 1
# [6] = 24 h, 1 µM, compound concentration 1 uM, replicate 2
# [7] = 24 h, 10 µM, compound concentration 10 uM, replicate 1
# [8] = 24 h, 10 µM, compound concentration 10 uM, replicate 2
# [9] = 12 h, 0 µM, compound concentration 0 uM, replicate 1
# [10] = 12 h, 0 µM, compound concentration 0 uM, replicate 2
# [11] = 24 h, 0 µM, compound concentration 0 uM, replicate 1
# [12] = 24 h, 0 µM, compound concentration 0 uM, replicate 2
compound,measurement,setting,value
COc1ccc(S(=O)(=O)N(CCO)c2ccccc2CN(C)C/C=C/c2ccc(Cl)cc2)cc1.O=P(O)(O)O,Population Apoptotic (%),[1],42%
same,Population Fragmented Nuclei (%),[1],11%
same,Population Healthy Nuclei (%),[1],28%
same,Population Hoechst High Intensity Objects (%),[1],16%
same,Population Membrane Permeable-Phenotype (%),[1],6%
same,Population Mitochondria Different-Phenotype (%),[1],79%
same,Population Mitotic Cells (%),[1],57%
same,Population Normal (%),[1],83%
same,Population Pyknosed Nuclei (%),[1],59%
same,Population Tubulin-Different-Phenotype (%),[1],87%
same,Total Cell Count,[1],585
same,Population Apoptotic (%),[2],35%
same,Population Fragmented Nuclei (%),[2],1%
same,Population Healthy Nuclei (%),[2],67%
same,Population Hoechst High Intensity Objects (%),[2],7%
same,Population Membrane Permeable-Phenotype (%),[2],3%
same,Population Mitochondria Different-Phenotype (%),[2],90%
same,Population Mitotic Cells (%),[2],64%
same,Population Normal (%),[2],92%
same,Population Pyknosed Nuclei (%),[2],30%
same,Population Tubulin-Different-Phenotype (%),[2],90%
same,Total Cell Count,[2],929
same,Population Apoptotic (%),[3],14%
same,Population Fragmented Nuclei (%),[3],11%
same,Population Healthy Nuclei (%),[3],67%
same,Population Hoechst High Intensity Objects (%),[3],8%
same,Population Membrane Permeable-Phenotype (%),[3],6%
same,Population Mitochondria Different-Phenotype (%),[3],9%
same,Population Mitotic Cells (%),[3],85%
same,Population Normal (%),[3],91%
same,Population Pyknosed Nuclei (%),[3],21%
same,Population Tubulin-Different-Phenotype (%),[3],25%
same,Total Cell Count,[3],633
same,Population Apoptotic (%),[4],13%
same,Population Fragmented Nuclei (%),[4],6%
same,Population Healthy Nuclei (%),[4],87%
same,Population Hoechst High Intensity Objects (%),[4],3%
same,Population Mitochondria Different-Phenotype (%),[4],21%
same,Population Mitotic Cells (%),[4],86%
same,Population Normal (%),[4],96%
same,Population Pyknosed Nuclei (%),[4],6%
same,Population Tubulin-Different-Phenotype (%),[4],36%
same,Total Cell Count,[4],1412
same,Population Apoptotic (%),[5],61%
same,Population Fragmented Nuclei (%),[5],13%
same,Population Healthy Nuclei (%),[5],25%
same,Population Hoechst High Intensity Objects (%),[5],18%
same,Population Membrane Permeable-Phenotype (%),[5],7%
same,Population Mitochondria Different-Phenotype (%),[5],81%
same,Population Mitotic Cells (%),[5],38%
same,Population Normal (%),[5],81%
same,Population Pyknosed Nuclei (%),[5],60%
same,Population Tubulin-Different-Phenotype (%),[5],85%
same,Total Cell Count,[5],551
same,Population Apoptotic (%),[6],43%
same,Population Fragmented Nuclei (%),[6],1%
same,Population Healthy Nuclei (%),[6],59%
same,Population Hoechst High Intensity Objects (%),[6],10%
same,Population Membrane Permeable-Phenotype (%),[6],2%
same,Population Mitochondria Different-Phenotype (%),[6],95%
same,Population Mitotic Cells (%),[6],56%
same,Population Normal (%),[6],89%
same,Population Pyknosed Nuclei (%),[6],38%
same,Population Tubulin-Different-Phenotype (%),[6],77%
same,Total Cell Count,[6],913
same,Population Apoptotic (%),[7],17%
same,Population Fragmented Nuclei (%),[7],8%
same,Population Healthy Nuclei (%),[7],80%
same,Population Hoechst High Intensity Objects (%),[7],6%
same,Population Membrane Permeable-Phenotype (%),[7],10%
same,Population Mitochondria Different-Phenotype (%),[7],8%
same,Population Mitotic Cells (%),[7],82%
same,Population Normal (%),[7],93%
same,Population Pyknosed Nuclei (%),[7],11%
same,Population Tubulin-Different-Phenotype (%),[7],31%
same,Total Cell Count,[7],745
same,Population Apoptotic (%),[8],5%
same,Population Fragmented Nuclei (%),[8],15%
same,Population Hoechst High Intensity Objects (%),[8],2%
same,Population Mitotic Cells (%),[8],94%
same,Population Normal (%),[8],97%
same,Population Pyknosed Nuclei (%),[8],4%
same,Population Tubulin-Different-Phenotype (%),[8],37%
same,Total Cell Count,[8],2203
CCNc1cc(N[C@H]2CC[C@H](O)CC2)nc(Nc2ccc3c(ccn3Cc3ccccc3)c2)n1,Population Apoptotic (%),[9],42%
same,Population Fragmented Nuclei (%),[9],21%
same,Population Healthy Nuclei (%),[9],10%
same,Population Hoechst High Intensity Objects (%),[9],21%
same,Population Membrane Permeable-Phenotype (%),[9],16%
same,Population Mitochondria Different-Phenotype (%),[9],41%
same,Population Mitotic Cells (%),[9],57%
same,Population Normal (%),[9],78%
same,Population Pyknosed Nuclei (%),[9],67%
same,Population Tubulin-Different-Phenotype (%),[9],50%
same,Total Cell Count,[9],667
same,Population Apoptotic (%),[10],29%
same,Population Fragmented Nuclei (%),[10],3%
same,Population Healthy Nuclei (%),[10],38%
same,Population Hoechst High Intensity Objects (%),[10],6%
same,Population Membrane Permeable-Phenotype (%),[10],1%
same,Population Mitochondria Different-Phenotype (%),[10],83%
same,Population Mitotic Cells (%),[10],70%
same,Population Normal (%),[10],93%
same,Population Pyknosed Nuclei (%),[10],58%
same,Population Tubulin-Different-Phenotype (%),[10],97%
same,Total Cell Count,[10],1155
same,Population Apoptotic (%),[1],23%
same,Population Fragmented Nuclei (%),[1],12%
same,Population Healthy Nuclei (%),[1],54%
same,Population Hoechst High Intensity Objects (%),[1],10%
same,Population Mitochondria Different-Phenotype (%),[1],27%
same,Population Mitotic Cells (%),[1],76%
same,Population Normal (%),[1],89%
same,Population Pyknosed Nuclei (%),[1],32%
same,Population Tubulin-Different-Phenotype (%),[1],46%
same,Total Cell Count,[1],618
same,Population Apoptotic (%),[2],7%
same,Population Fragmented Nuclei (%),[2],3%
same,Population Healthy Nuclei (%),[2],85%
same,Population Hoechst High Intensity Objects (%),[2],2%
same,Population Membrane Permeable-Phenotype (%),[2],10%
same,Population Mitochondria Different-Phenotype (%),[2],33%
same,Population Mitotic Cells (%),[2],92%
same,Population Normal (%),[2],97%
same,Population Pyknosed Nuclei (%),[2],11%
same,Population Tubulin-Different-Phenotype (%),[2],80%
same,Total Cell Count,[2],1484
same,Population Apoptotic (%),[11],59%
same,Population Fragmented Nuclei (%),[11],26%
same,Population Healthy Nuclei (%),[11],10%
same,Population Hoechst High Intensity Objects (%),[11],19%
same,Population Membrane Permeable-Phenotype (%),[11],5%
same,Population Mitochondria Different-Phenotype (%),[11],51%
same,Population Mitotic Cells (%),[11],40%
same,Population Normal (%),[11],80%
same,Population Pyknosed Nuclei (%),[11],63%
same,Population Tubulin-Different-Phenotype (%),[11],53%
same,Total Cell Count,[11],694
same,Population Apoptotic (%),[12],37%
same,Population Fragmented Nuclei (%),[12],2%
same,Population Healthy Nuclei (%),[12],30%
same,Population Hoechst High Intensity Objects (%),[12],8%
same,Population Membrane Permeable-Phenotype (%),[12],2%
same,Population Mitochondria Different-Phenotype (%),[12],91%
same,Population Mitotic Cells (%),[12],62%
same,Population Normal (%),[12],91%
same,Population Pyknosed Nuclei (%),[12],66%
same,Population Tubulin-Different-Phenotype (%),[12],96%
same,Total Cell Count,[12],1176
same,Population Apoptotic (%),[5],20%
same,Population Fragmented Nuclei (%),[5],9%
same,Population Healthy Nuclei (%),[5],76%
same,Population Hoechst High Intensity Objects (%),[5],7%
same,Population Membrane Permeable-Phenotype (%),[5],8%
same,Population Mitochondria Different-Phenotype (%),[5],18%
same,Population Mitotic Cells (%),[5],79%
same,Population Normal (%),[5],92%
same,Population Pyknosed Nuclei (%),[5],13%
same,Population Tubulin-Different-Phenotype (%),[5],54%
same,Total Cell Count,[5],703
same,Population Apoptotic (%),[6],9%
same,Population Fragmented Nuclei (%),[6],11%
same,Population Healthy Nuclei (%),[6],83%
same,Population Hoechst High Intensity Objects (%),[6],2%
same,Population Membrane Permeable-Phenotype (%),[6],12%
same,Population Mitochondria Different-Phenotype (%),[6],14%
same,Population Mitotic Cells (%),[6],90%
same,Population Normal (%),[6],97%
same,Population Pyknosed Nuclei (%),[6],4%
same,Population Tubulin-Different-Phenotype (%),[6],75%
same,Total Cell Count,[6],2335

# Reference: ChEMBL document CHEMBL4689842, “EUbOPEN Chemogenomics Library wave 1” (2021)
